Bioassay records: PubChem, several laboratories
Pyk2 oligo antag: antagonists of Pyk2 self-association, primary screen, Q293 cells, FERM NanoBiT luminescence, HTS. active compounds read low. AID 1347419, 2020. z-score (the deposit names both 25 µM and 10 µM). Protein-tyrosine kinase 2-beta (Homo sapiens), Q14289. actives 0.83% (n = 99,000);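 active = Z-score of -3 or lower, scaled per plate to the spread of control and sample wells; inactive = z-score above -3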;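 also: negative z-score means lost luminescence so less FERM oligomerization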
Target sequence (Q14289 whole entry, looked up): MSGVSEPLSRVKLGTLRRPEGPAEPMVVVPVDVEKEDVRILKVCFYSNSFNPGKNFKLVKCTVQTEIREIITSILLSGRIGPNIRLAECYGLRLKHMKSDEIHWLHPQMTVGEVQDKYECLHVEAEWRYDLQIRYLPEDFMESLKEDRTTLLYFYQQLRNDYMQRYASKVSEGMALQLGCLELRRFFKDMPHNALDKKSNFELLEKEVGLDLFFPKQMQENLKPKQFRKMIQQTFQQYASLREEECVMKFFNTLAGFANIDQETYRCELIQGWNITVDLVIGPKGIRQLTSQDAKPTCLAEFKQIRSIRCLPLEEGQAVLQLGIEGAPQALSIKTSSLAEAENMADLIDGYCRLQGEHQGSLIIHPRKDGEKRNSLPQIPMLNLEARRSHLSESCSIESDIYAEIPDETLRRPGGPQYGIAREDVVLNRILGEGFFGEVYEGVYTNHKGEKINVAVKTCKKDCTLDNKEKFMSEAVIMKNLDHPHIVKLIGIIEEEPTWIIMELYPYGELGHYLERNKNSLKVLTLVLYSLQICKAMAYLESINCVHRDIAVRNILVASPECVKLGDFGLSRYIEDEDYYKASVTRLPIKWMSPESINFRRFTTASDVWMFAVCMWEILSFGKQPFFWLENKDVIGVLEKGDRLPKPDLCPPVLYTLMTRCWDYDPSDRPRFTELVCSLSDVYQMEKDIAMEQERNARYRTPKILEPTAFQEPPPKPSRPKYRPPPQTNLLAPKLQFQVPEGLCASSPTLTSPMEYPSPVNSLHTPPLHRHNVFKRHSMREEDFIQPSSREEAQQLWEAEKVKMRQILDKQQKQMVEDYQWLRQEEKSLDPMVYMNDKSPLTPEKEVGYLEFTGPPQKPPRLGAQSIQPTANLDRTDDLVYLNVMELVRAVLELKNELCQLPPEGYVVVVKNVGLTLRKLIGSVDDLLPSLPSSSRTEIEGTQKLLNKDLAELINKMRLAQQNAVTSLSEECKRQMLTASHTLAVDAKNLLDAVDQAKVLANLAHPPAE
HUVEC inhibit: inhibitors of HUVEC proliferation, primary screen, cell-based, 384-well | viability, % at 10 µM (by protocol) | CellTiter-Glo luminescence, 72 h; active compounds read low | AID 648, 2007 | actives 1.1% (n = 86,000);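 active = viability at or below 30%; inactive = viability above 30%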
H69AR growth 86K: proliferation blockers of H69AR lung cancer cells, primary screen, cell-based, human, 86K library | viability, % at 10 µM | H69AR lung tumor viability, ATP luminescence, 72 h; active compounds read low | actives 6% (n = 85,000);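 active = viability at or below 40%; inactive = viability above 40%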;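 also: multidrug resistant small cell line overexpressing MRP-1 efflux transporter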
Lung fibro prol: antiproliferative effect on LL 47 fibroblasts – human, LL 47 cells, CellTiter-Glo luminescence, primary screen | LL 47 human lung fibroblast viability, ATP luminescence; active compounds read low | viability, % at 10 µM | actives 1.1% (n = 85,000) | AID 719, 2007;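 active = viability at or below 50% in the single dose screen; inactive = viability above 50%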;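 also: compound exposure lasted 72 h before the ATP readout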
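Material: human LL 47 lung fibroblast cells; quantity: 1,150 cells/well; medium: IMEM plus 15% FBS; doses: 0.1% DMSO in all compound wells; timing: overnight attachment after seeding, then 72 h compound exposure at 37 °C; detection: CellTiter-Glo luminescence; measure: % viability of median cell-only signal; controls: cell-only wells, no compound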
PTEN del growth: growth suppression of PTEN-null HCT116, primary screen, cell-based, CellTiter-Glo | HCT116 PTEN-null viability, 60 h; active compounds read low | actives 1.2% (n = 140,000) | viability, % at 10 µM;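 active = viability at or below a set limit, 4 SD under the median of all tested compounds, cut at about 3.7% in these data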;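 also: PTEN knockout HCT116 line with beta catenin targeted HCT116 as companion control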
bCat KO growth: primary screen for growth suppressors in beta-catenin knockout HCT116 cells (colon tumor, human); HCT116 beta-catenin knockout viability, CellTiter-Glo, 60 h; active compounds read low; viability, % at 10 µM; actives 1.5% (n = 140,000);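 active = viability at or under a set limit, the compound median less 4 SD, cut at about 6% in these data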
Hits are given with their value; i = inactive; nt = no result shown. Shown is part of a subset that was picked to be rich in hits.

SMILES | Pyk2 oligo antag | HUVEC inhibit | H69AR growth 86K | Lung fibro prol | PTEN del growth | bCat KO growth
O=c1c2ccccc2nc(SCc2cn3ccsc3n2)n1-c1ccccc1 | i | i | i | i | i | i
O=c1[nH]c(=O)n(-c2ccccc2)c2c1C(C(F)(F)F)(C(F)(F)F)N=C(CCC1CCCCC1)N2 | -3.6 | nt | nt | nt | i | i
O=C(/C(=C/c1ccc(Cl)cc1)c1nc2ccccc2[nH]1)c1cccs1 | i | nt | nt | nt | 1.9 | 1.9
Cc1cc2oc(=O)cc(CN3CCN(C/C=C/c4ccccc4)CC3)c2cc1O | i | nt | nt | nt | 2.8 | 2.3
Cc1ccccc1C(=O)NNC(=O)CSc1nnc(-c2ccncc2)n1-c1ccccc1 | nt | nt | nt | nt | i | i
COc1ccccc1C1/C(=C(/O)c2ccccc2)C(=O)C(=O)N1CC(C)O (stereo not drawn) | i | i | i | i | i | i
Cc1sc(NC(=O)CN2CCOCC2)nc1-c1ccc2c(c1)CCN2S(=O)(=O)c1ccccc1 | i | i | i | i | i | i
Cc1nc(C)c(CCNC(=O)c2ccccc2Br)s1 | nt | nt | nt | nt | i | i
CCN(CC)c1ccc(/C=N/Nc2nc3ccccc3[nH]2)c(O)c1 | i | nt | nt | nt | i | 3.5
Cc1ccc(-n2nc(C(=O)NCc3ccco3)c3c4ccccc4n(C)c3c2=O)cc1 | i | nt | nt | nt | i | i
CCCOc1cccc(C2C(C(=O)c3ccc(C)o3)=C(O)C(=O)N2CCCN(C)C)c1 (stereo not drawn) | nt | i | i | i | nt | nt
Cc1ccc(O)c(NC(=O)CCC2CCCCC2)c1 | i | i | 27.1 | i | i | i
Cc1ccc(-c2nc3ccccc3s2)cc1S(=O)(=O)N1CCCC1 | i | i | 32.4 | i | i | i
O=C(CN1CCOCC1)Nc1nc(-c2ccc3c(c2)CCN3S(=O)(=O)c2ccccc2)cs1 | -3 | i | i | i | i | i
COc1ccc(CNC(=O)c2cc3c(=O)n4ccccc4nc3n(Cc3cccnc3)c2=N)cc1 | i | i | 27 | i | i | i
Cc1cc(NC(=O)CSc2nnc3c(C)cc4c(C)ccc(C)c4n23)no1 | i | i | 25.7 | i | i | i
Cc1ccc(S(=O)(=O)Nc2cccc3ncccc23)s1 | i | nt | nt | nt | 1.5 | 1.5
O=c1cc(CN2CCN(C/C=C/c3ccccc3)CC2)c2cc(O)c(-c3ccccc3)cc2o1 | i | nt | nt | nt | i | i
CC(Cc1ccccc1)C(=O)NCCO (stereo not drawn) | nt | nt | nt | nt | i | i
c1ccc(-c2oc3ncnc(NCCCn4ccnc4)c3c2-c2ccccc2)cc1 | i | i | 28.7 | i | i | i
CCOC(=O)c1ccc(N/C=C\C(=O)c2cccc(OC)c2)cc1 | i | nt | nt | nt | i | i
O=c1c2ccccc2nc2c3ccccc3c(NCc3ccco3)nn12 | i | i | i | i | i | i
CC(C)COC(=O)n1c(=O)oc2cc(S(=O)(=O)N3CCCCC3)ccc21 | -3.5 | i | i | i | i | i
Cc1oc(-c2ccc(Cl)cc2)nc1CN1CCCC(C(=O)NCc2ccccn2)C1 (stereo not drawn) | i | i | i | i | i | i
O=c1[nH]c(=O)n(Cc2ccco2)c2c1C(C(F)(F)F)(C(F)(F)F)N=C(CCC1CCCCC1)N2 | -4.1 | i | 9.5 | i | i | i
SMILES | Pyk2 oligo antag | HUVEC inhibit | H69AR growth 86K | Lung fibro prol | PTEN del growth | bCat KO growth
CCOC(=O)c1c(NC(C)=O)sc2c(OC)cccc12 | i | i | i | i | i | i
Cc1nnc(SCC(=O)NNC(=O)CC#N)[nH]c1=O | nt | nt | nt | nt | i | i
CC(C)(CNC(=O)c1cc2ccccc2o1)N1CCOCC1 | i | i | i | nt | i | i
Cc1ccc2nc(C3CCN(S(=O)(=O)c4ccc5ccccc5c4)CC3)[nH]c2c1 | i | i | 8.0 | i | i | i
CCN(Cc1ccccc1)C(=O)CCCOc1ccccc1 | i | i | i | i | i | i
O=S(=O)(c1ccc2nc(-c3ccccc3)[nH]c2c1)N1CCN(c2ccc(Cl)cc2)CC1 | i | nt | nt | nt | 0.8 | 0.9
O=C1CC(Sc2nnc(-c3ccccc3)o2)C(=O)N1c1ccccc1 (stereo not drawn) | i | i | 1.8 | i | i | i
CC1=CC(C)(C)N(S(=O)(=O)c2ccc(C)cc2)c2cc(C)ccc21 | i | i | 35 | i | i | i
Cc1ccc(-n2c(Cc3cccs3)nnc2SCC(=O)Nc2ccc(F)c(F)c2)cc1 | i | i | i | 4.0 | i | i
Cc1ccc(SCCOCCN2CCc3ccccc3C2)cc1 | nt | nt | nt | nt | i | i
COc1ccc(/C(O)=C/c2nc3ccc(C(=O)NCCc4cccc(C)c4)cc3[nH]c2=O)cc1OC | nt | nt | nt | nt | 1.5 | 2.0
O=C(NCCCN1CCN(CCCNC(=O)c2cc([N+](=O)[O-])ccc2Cl)CC1)c1cc([N+](=O)[O-])ccc1Cl | nt | nt | nt | nt | i | i
O=C(/C=C/c1cccc2ccccc12)c1ccncc1 | nt | nt | nt | nt | 0.9 | 1.0
CC(=O)Nc1c(C(=O)N2CCN(c3ccccn3)CC2)cnn1-c1ccc(C)cc1 | nt | nt | nt | nt | i | i
Clc1ccccc1CSc1nncn1NC/C=C/c1ccccc1 | nt | nt | nt | nt | i | i
Cc1cc(C)n(-c2ccc(Cl)c(C(=O)Nc3cc(C(F)(F)F)ccc3Cl)n2)n1 | nt | nt | nt | nt | i | i
CCc1nc(SCCO)c2oc3ccccc3c2n1 | i | i | i | i | i | i
O=C(NCc1ccccc1)C(=O)NCC1COc2ccccc2O1 (stereo not drawn) | i | i | 29 | i | i | i
O=C(/C=C/c1cccc(Cl)c1)Nc1ncccn1 | nt | nt | nt | nt | i | i
O=C(/C=C\c1cccs1)c1c(O)ccc2ccc(=O)oc12 | nt | nt | nt | nt | i | i
CNC(=O)c1ccccc1NC(=O)c1cccc(S(=O)(=O)N2CCC(C)CC2)c1 | -3.5 | i | i | i | i | i
CS(=O)(=O)c1ccc2nc(NC(=O)CCC(=O)c3cccs3)sc2c1 | i | i | 40 | i | i | i
COc1ccc(N2C(=O)CS/C2=C\[N+](=O)[O-])cc1 | i | nt | nt | nt | i | i
COc1cccc(-c2nnc(NC(=O)c3ccc(S(=O)(=O)N4CC(C)OC(C)C4)cc3)o2)c1 (stereo not drawn) | -4.1 | nt | nt | nt | i | i
Cc1cccn2c(=O)c3cc(C(=O)NCc4ccco4)c(=N)n(CCc4ccccc4)c3nc12 | nt | i | 31 | i | nt | nt
SMILES | Pyk2 oligo antag | HUVEC inhibit | H69AR growth 86K | Lung fibro prol | PTEN del growth | bCat KO growth
CCc1nc(Sc2nc(C)cc(C)n2)c2oc3ccccc3c2n1 | i | i | 5.3 | i | i | i
Cc1cc(=O)oc2cc(OCC(=O)N3c4ccccc4CC3C)ccc12 (stereo not drawn) | i | i | 24 | i | i | i
O=[N+]([O-])c1cc(C(F)(F)F)ccc1NCCNC(=S)Nc1ccc(Cl)cc1 | i | nt | nt | nt | i | i
O=c1nccc(NCc2ccco2)[nH]1 | i | i | i | i | i | i
COC(=O)C1(C(F)(F)F)N=C2Sc3ccccc3N2C(N2CCOCC2)=N1 (stereo not drawn) | nt | i | i | i | i | 4.7
CC(=O)N1CCC(O)(c2cccc(C(F)(F)F)c2)CC1 | i | i | i | i | i | i
CCN(CC)C(=O)CSC1=C(C#N)C(c2ccco2)C(C(=O)OCCOC)=C(C)N1 (stereo not drawn) | nt | nt | nt | nt | i | i
CC(NC(=O)CSc1nc2c(c(C(F)(F)F)n1)CCc1ccccc1-2)c1ccccc1 (stereo not drawn) | i | i | i | i | i | i
COc1cccc(C(=O)/C=C/Nc2cc(C)ccc2O)c1 | i | i | 8.9 | i | i | i
